Measurements as given in ChEMBL document CHEMBL1146618, “Discovery of 2-amino-heteroaryl-benzothiazole-6-anilides as potent p56(lck) inhibitors” (Bioorg Med Chem Lett, 2003).

Columns and labels:
[1] = biological target: T1, Tyrosine-protein kinase Lck (Homo sapiens, UniProt P06239); assay: Inhibition of human p56 Lck tyrosine kinase
[2] = biological target: Proto-oncogene tyrosine-protein kinase Src (Homo sapiens, UniProt P12931); assay: Inhibition of Src protein tyrosine kinase
Procedure, shortened: (§1)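 Continuous coupled assay (pyruvate kinase/lactate dehydrogenase with PEP and NADH), run under the same conditions as the GST-Lck assay. Inhibitor was added in DMSO and the reaction started with ATP. Fluorescence was followed and rates were fitted by nonlinear least squares to derive Ki.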

[3] = biological target: T1, Tyrosine-protein kinase Lck; assay: Inhibition of p56 Lck tyrosine kinase
[4] = Inhibition of anti-CD3, anti-CD28 induced PBL T-cell proliferation; type: functional; settings: Homo sapiens
[5] = biological target: Tyrosine-protein kinase Fyn (Homo sapiens, UniProt P06241); assay: Inhibition of Fyn protein kinase; procedure, shortened: as §1
Chain of Tyrosine-protein kinase Fyn (P06241 whole entry): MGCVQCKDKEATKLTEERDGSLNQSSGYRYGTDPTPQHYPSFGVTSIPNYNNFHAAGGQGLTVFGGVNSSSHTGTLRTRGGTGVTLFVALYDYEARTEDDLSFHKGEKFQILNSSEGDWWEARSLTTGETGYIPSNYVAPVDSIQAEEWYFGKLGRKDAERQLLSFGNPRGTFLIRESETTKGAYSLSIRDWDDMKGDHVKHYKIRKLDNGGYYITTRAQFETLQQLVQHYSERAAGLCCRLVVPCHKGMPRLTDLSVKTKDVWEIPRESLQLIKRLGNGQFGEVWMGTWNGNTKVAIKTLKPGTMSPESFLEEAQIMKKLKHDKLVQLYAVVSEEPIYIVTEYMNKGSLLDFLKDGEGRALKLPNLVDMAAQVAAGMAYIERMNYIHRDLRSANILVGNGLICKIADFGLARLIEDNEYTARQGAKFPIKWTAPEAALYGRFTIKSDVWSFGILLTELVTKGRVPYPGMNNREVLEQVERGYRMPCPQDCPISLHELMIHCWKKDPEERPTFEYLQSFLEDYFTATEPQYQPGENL

Chain of Proto-oncogene tyrosine-protein kinase Src (P12931 2-536 limits assumed): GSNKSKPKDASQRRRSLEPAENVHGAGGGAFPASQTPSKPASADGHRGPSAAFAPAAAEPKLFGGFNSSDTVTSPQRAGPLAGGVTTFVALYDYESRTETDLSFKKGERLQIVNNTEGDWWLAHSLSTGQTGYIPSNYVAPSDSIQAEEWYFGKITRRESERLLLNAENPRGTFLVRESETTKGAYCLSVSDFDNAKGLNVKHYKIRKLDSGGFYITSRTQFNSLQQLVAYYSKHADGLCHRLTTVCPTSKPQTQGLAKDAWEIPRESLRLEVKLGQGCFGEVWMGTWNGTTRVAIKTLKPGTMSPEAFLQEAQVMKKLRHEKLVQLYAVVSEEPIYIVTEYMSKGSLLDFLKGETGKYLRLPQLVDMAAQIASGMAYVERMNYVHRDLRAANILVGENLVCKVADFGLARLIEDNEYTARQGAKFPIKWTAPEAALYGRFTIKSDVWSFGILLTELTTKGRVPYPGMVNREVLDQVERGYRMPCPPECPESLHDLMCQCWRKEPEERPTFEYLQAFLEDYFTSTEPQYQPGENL
T1 sequence (P06239 whole entry): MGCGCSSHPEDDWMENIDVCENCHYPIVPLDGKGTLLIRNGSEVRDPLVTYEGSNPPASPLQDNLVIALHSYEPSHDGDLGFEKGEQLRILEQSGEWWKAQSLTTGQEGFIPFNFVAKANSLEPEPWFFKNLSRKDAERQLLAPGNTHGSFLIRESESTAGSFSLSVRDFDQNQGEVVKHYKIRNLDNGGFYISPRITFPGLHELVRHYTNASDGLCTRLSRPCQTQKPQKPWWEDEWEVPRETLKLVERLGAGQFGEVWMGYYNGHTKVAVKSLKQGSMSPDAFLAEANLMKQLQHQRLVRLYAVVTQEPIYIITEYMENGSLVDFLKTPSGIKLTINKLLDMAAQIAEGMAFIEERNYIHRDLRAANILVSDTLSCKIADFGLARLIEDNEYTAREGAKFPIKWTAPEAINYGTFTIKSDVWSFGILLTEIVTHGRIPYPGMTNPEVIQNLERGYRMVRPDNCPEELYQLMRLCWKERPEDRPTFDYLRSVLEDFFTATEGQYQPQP

| Structure (SMILES) | IC50 [1] | further results |
| --- | --- | --- |
| Cc1cc(C)c(NC(=O)c2ccc3nc(Nc4ncc[nH]4)sc3c2)c(C)c1 | > 3100 nM | – |
| Cc1cccc(Cl)c1NC(=O)c1ccc2nc(Nc3cccc(NCCO)n3)sc2c1 | 0.5 nM | Ki [2]: 13 nM; Ki [3]: 0.9 nM; IC50 [4]: 475 nM; Ki [5]: 2.4 nM |
| Cc1cccc(Cl)c1NC(=O)c1ccc2nc(Nc3ccn[nH]3)sc2c1 | 1590 nM | – |
| Cc1cccc(Cl)c1NC(=O)c1ccc2nc(Nc3cnccn3)sc2c1 | 15 nM | – |
| Cc1cc(C)c(NC(=O)c2ccc3nc(Nc4ccncn4)sc3c2)c(C)c1 | 403 nM | – |
| Cc1cc(C)c(NC(=O)c2ccc3nc(Nc4ccccn4)sc3c2)c(C)c1 | 138 nM | – |
| Cc1cc(C)c(NC(=O)c2ccc3nc(Nc4cccc(C)n4)sc3c2)c(C)c1 | 180 nM | – |
| Cc1cccc(Cl)c1NC(=O)c1ccc2nc(NN3C=CC=CN3)sc2c1 | 41 nM | – |
| Cc1cccc(Cl)c1NC(=O)c1ccc2nc(Nc3cc(CN4CCOCC4)ccn3)sc2c1 | 1 nM | – |
| Cc1cc(C)c(NC(=O)c2ccc3nc(NCC4CC4)sc3c2)c(C)c1 | > 3100 nM | – |
| Cc1cc(C)c(NC(=O)c2ccc3nc(Nc4ccccc4)sc3c2)c(C)c1 | 1740 nM | – |
| Cc1cc(C)c(NC(=O)c2ccc3nc(Nc4cnc[nH]4)sc3c2)c(C)c1 | > 3100 nM | – |
| Cc1cc(Nc2nc3ccc(C(=O)Nc4c(C)cccc4Cl)cc3s2)nc(CN2CCOCC2)n1 | 10 nM | – |
| Cc1cccc(Cl)c1NC(=O)c1ccc2nc(Nc3ncc[nH]3)sc2c1 | > 3100 nM | – |
| Cc1cccc(Cl)c1NC(=O)c1ccc2nc(NC(=O)NC(C)(C)C)sc2c1 | – | Ki [2]: 333 nM; Ki [3]: 5.5 nM; IC50 [4]: 1100 nM; Ki [5]: 100 nM |
| Cc1nc(CN2CCOCC2)cc(Nc2nc3ccc(C(=O)Nc4c(C)cccc4Cl)cc3s2)n1 | 6 nM | – |

| Structure (SMILES) | IC50 [1] | further results |
| --- | --- | --- |
| Cc1cccc(Cl)c1NC(=O)c1ccc2nc(Nc3ccccn3)sc2c1 | 84 nM | – |
| Cc1cc(C)c(NC(=O)c2ccc3nc(Nc4nccnn4)sc3c2)c(C)c1 | 1890 nM | – |
| Cc1cccc(Cl)c1NC(=O)c1ccc2nc(Nc3cccc(CN4CCOCC4)n3)sc2c1 | 13 nM | – |
| CCc1cc(Nc2nc3ccc(C(=O)Nc4c(C)cc(C)cc4C)cc3s2)ncn1 | 77 nM | – |
| CNN1CCN(Cc2ccnc(Nc3nc4ccc(C(=O)Nc5c(C)cccc5Cl)cc4s3)c2)CC1 | 1 nM | – |
| Cc1cc(C)c(NC(=O)c2ccc3nc(Nc4ncccc4C)sc3c2)c(C)c1 | > 3100 nM | – |
| Cc1cc(C)c(NC(=O)c2ccc3nc(Nc4nc[nH]n4)sc3c2)c(C)c1 | > 3100 nM | – |
| Cc1cc(C)c(NC(=O)c2ccc3nc(Nc4ccncc4)sc3c2)c(C)c1 | > 3100 nM | – |
| Cc1cc(C)c(NC(=O)c2ccc3nc(Nc4ncccn4)sc3c2)c(C)c1 | > 3100 nM | – |
| Cc1cccc(Cl)c1NC(=O)c1ccc2nc(Nc3ccccc3)sc2c1 | 327 nM | – |
| Cc1cc(C)c(NC(=O)c2ccc3nc(Nc4cccnc4)sc3c2)c(C)c1 | > 3100 nM | – |
| Cc1cccc(Cl)c1NC(=O)c1ccc2nc(Nc3cc(N)ccn3)sc2c1 | 403 nM | – |
| Cc1cc(C)c(NC(=O)c2ccc3nc(Nc4nccs4)sc3c2)c(C)c1 | > 3100 nM | – |
| Cc1cc(Nc2nc3ccc(C(=O)Nc4c(C)cccc4Cl)cc3s2)nc(NCCO)n1 | 2 nM | Ki [2]: 10 nM; IC50 [3]: 1.1 nM; IC50 [4]: 329 nM; Ki [5]: 4 nM |
| Cc1cc(C)c(NC(=O)c2ccc3nc(Nc4cnccn4)sc3c2)c(C)c1 | 235 nM | – |

Further compounds by falling IC50 [1], results first:

| IC50 [1] | Structure (SMILES) | further results |
| --- | --- | --- |
| 72 nM | Cc1ccc(Nc2nc3ccc(C(=O)Nc4c(C)cc(C)cc4C)cc3s2)nc1 | – |
| 53 nM | Cc1cc(C)c(NC(=O)c2ccc3nc(Nc4cc(C)nc(C)n4)sc3c2)c(C)c1 | – |
| 35 nM | Cc1ccc(Nc2nc3ccc(C(=O)Nc4c(C)cccc4Cl)cc3s2)nc1 | – |
| 32 nM | Cc1ccnc(Nc2nc3ccc(C(=O)Nc4c(C)cc(C)cc4C)cc3s2)c1 | – |
| 31 nM | Cc1cccc(Cl)c1NC(=O)c1ccc2nc(Nc3ccnc(Cl)n3)sc2c1 | – |
| 27 nM | Cc1cccc(Cl)c1NC(=O)c1ccc2nc(Nc3ccncn3)sc2c1 | – |
| 21 nM | Cc1cc(Nc2nc3ccc(C(=O)Nc4c(C)cccc4Cl)cc3s2)ncn1 | – |
| 20 nM | Cc1cccc(Cl)c1NC(=O)c1ccc2nc(Nc3cc(Cl)ncn3)sc2c1 | – |
| 20 nM | Cc1cc(Nc2nc3ccc(C(=O)Nc4c(C)cccc4Cl)cc3s2)nc(C)n1 | – |
| 20 nM | CNc1nccc(Nc2nc3ccc(C(=O)Nc4c(C)cccc4Cl)cc3s2)n1 | – |
| 20 nM | Cc1ccnc(Nc2nc3ccc(C(=O)Nc4c(C)cccc4Cl)cc3s2)c1 | – |
| 17 nM | Cc1cnc(Nc2nc3ccc(C(=O)Nc4c(C)cc(C)cc4C)cc3s2)c(C)c1 | – |
| 13 nM | COc1cc(Nc2nc3ccc(C(=O)Nc4c(C)cccc4Cl)cc3s2)ncn1 | – |
| 10 nM | Cc1cccc(Cl)c1NC(=O)c1ccc2nc(Nc3cccc(CN(C)C)n3)sc2c1 | – |
| 9 nM | Cc1cccc(Nc2nc3ccc(C(=O)Nc4c(C)cccc4Cl)cc3s2)n1 | – |
| 9 nM | Cc1cccc(Cl)c1NC(=O)c1ccc2nc(Nc3cc(CN(C)C)ccn3)sc2c1 | – |
| 8 nM | Cc1cc(C)nc(Nc2nc3ccc(C(=O)Nc4c(C)cccc4Cl)cc3s2)c1 | – |
| 8 nM | Cc1cccc(Cl)c1NC(=O)c1ccc2nc(Nc3cc(NCCO)ncn3)sc2c1 | – |
| 8 nM | Cc1cccc(Cl)c1NC(=O)c1ccc2nc(Nc3cc(N)ncn3)sc2c1 | – |
| 7 nM | CNCc1cc(Nc2nc3ccc(C(=O)Nc4c(C)cccc4Cl)cc3s2)nc(C)n1 | – |
| 6 nM | Cc1cc(Nc2nc3ccc(C(=O)Nc4c(C)cccc4Cl)cc3s2)nc(NCC(C)(C)O)n1 | – |
| 6 nM | Cc1cccc(Cl)c1NC(=O)c1ccc2nc(Nc3cccc(NCC(C)(C)N)n3)sc2c1 | – |
| 6 nM | CC(=O)NCCNc1cc(Nc2nc3ccc(C(=O)Nc4c(C)cccc4Cl)cc3s2)ncn1 | – |
| 5 nM | CCc1cc(Nc2nc3ccc(C(=O)Nc4c(C)cccc4Cl)cc3s2)ncn1 | – |
| 5 nM | CCc1ccnc(Nc2nc3ccc(C(=O)Nc4c(C)cccc4Cl)cc3s2)c1 | – |
| 3 nM | Cc1cccc(Cl)c1NC(=O)c1ccc2nc(Nc3ccnc(NCCO)n3)sc2c1 | – |
| 2 nM | Cc1cccc(Cl)c1NC(=O)c1ccc2nc(Nc3cccc(N)n3)sc2c1 | – |
| 2 nM | CC(=O)NCCNc1cccc(Nc2nc3ccc(C(=O)Nc4c(C)cccc4Cl)cc3s2)n1 | – |
| 2 nM | CNc1cc(Nc2nc3ccc(C(=O)Nc4c(C)cccc4Cl)cc3s2)ncn1 | Ki [2]: 17 nM; Ki [3]: 6.6 nM; IC50 [4]: 690 nM; Ki [5]: 8.8 nM |
| 1 nM | Cc1cc(Nc2nc3ccc(C(=O)Nc4c(C)cccc4Cl)cc3s2)nc(NCC2CCCO2)n1 (stereo not given) | Ki [2]: 3.2 nM; Ki [3]: 0.54 nM; IC50 [4]: 262 nM; Ki [5]: 1.1 nM |
